Test results taken from ChEMBL document CHEMBL3632609, “Hederagenin as a triterpene template for the development of new antitumor compounds” (Eur J Med Chem, 2015).

What was measured:
Assay type in all cases: functional, cell-based
[1] = Cytotoxicity against human 518A2 cells assessed as cell survival after 96 hrs by sulforhodamine B assay; settings: 518A2, 96 h
How it was run: (§1)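 Cells in exponential growth were seeded at densities that avoided confluence and, after 24 h, exposed to serial compound dilutions (0-30 μM, DMSO ≤0.5% final) for 96 h. Cells were then fixed with 10% TCA at 4 °C, washed with water, and stained with 0.4% SRB for about 20 min. Excess dye was removed with 1% acetic acid, bound dye was taken up in 10 mM Tris base, and absorbance was read at 570 nm.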

A549 = assay: Cytotoxicity against human A549 cells assessed as cell survival after 96 hrs by sulforhodamine B assay; settings: A549, 96 h; how it was run: as §1
MCF7 = assay: Cytotoxicity against human MCF7 cells assessed as cell survival after 96 hrs by sulforhodamine B assay; settings: MCF7, 96 h; how it was run: as §1
8505C = assay: Cytotoxicity against human 8505C cells assessed as cell survival after 96 hrs by sulforhodamine B assay; how it was run: as §1
A2780 = assay: Cytotoxicity against human A2780 cells assessed as cell survival after 96 hrs by sulforhodamine B assay; settings: A2780, 96 h; how it was run: as §1
HT-29 = assay: Cytotoxicity against human HT-29 cells assessed as cell survival after 96 hrs by sulforhodamine B assay; settings: HT-29, 96 h; how it was run: as §1

SMILES	EC50 [1] [µM]	EC50 (A549) [µM]	EC50 (MCF7) [µM]	EC50 (8505C) [µM]	EC50 (A2780) [µM]	EC50 (HT-29) [µM]
CC1(C)CC[C@]2(C(=O)OCc3ccc(F)cc3)CC[C@]3(C)C(=CC[C@@H]4[C@@]5(C)CC[C@H](O)[C@@](C)(CO)[C@@H]5CC[C@]43C)[C@@H]2C1	10.2	8.5	9.2	6.7	11.4	11.3
CC1(C)CC[C@]2(C(=O)NCCN3CCOCC3)CC[C@]3(C)C(=CC[C@@H]4[C@@]5(C)CC[C@H](O)[C@@](C)(CO)[C@@H]5CC[C@]43C)[C@@H]2C1	> 30	> 30	> 30	> 30	> 30	> 30
CC1(C)CC[C@]2(C(=O)O)CC[C@]3(C)C(=CC[C@@H]4[C@@]5(C)CC[C@H](O)[C@@](C)(CO)[C@@H]5CC[C@]43C)[C@@H]2C1 [HEDERAGENIN]	34.9	29	25.7	38	19.9	50
Cc1ccc(COC(=O)[C@]23CCC(C)(C)C[C@H]2C2=CC[C@@H]4[C@@]5(C)CC[C@H](O)[C@@](C)(CO)[C@@H]5CC[C@@]4(C)[C@]2(C)CC3)cc1	11.8	13.7	13.7	8.8	14.7	14.8
CC1(C)CC[C@]2(C(=O)OCc3ccccc3Cl)CC[C@]3(C)C(=CC[C@@H]4[C@@]5(C)CC[C@H](O)[C@@](C)(CO)[C@@H]5CC[C@]43C)[C@@H]2C1	11.7	13.6	12.7	9.5	13.6	13.5
CC1(C)CC[C@]2(C(=O)OCc3ccc([N+](=O)[O-])cc3)CC[C@]3(C)C(=CC[C@@H]4[C@@]5(C)CC[C@H](O)[C@@](C)(CO)[C@@H]5CC[C@]43C)[C@@H]2C1	8.4	6.5	7.8	6.1	7.8	7.8
CC1(C)CC[C@]2(C(=O)On3nnc4ccccc43)CC[C@]3(C)C(=CC[C@@H]4[C@@]5(C)CC[C@H](O)[C@@](C)(CO)[C@@H]5CC[C@]43C)[C@@H]2C1	8.6	9.5	7.7	9.5	8.8	11.2
CC1(C)CC[C@]2(C(=O)OCc3c(F)cccc3F)CC[C@]3(C)C(=CC[C@@H]4[C@@]5(C)CC[C@H](O)[C@@](C)(CO)[C@@H]5CC[C@]43C)[C@@H]2C1	7.5	11.7	10.2	8.7	11.6	12
CC1(C)CC[C@]2(C(=O)OCc3ccccc3Br)CC[C@]3(C)C(=CC[C@@H]4[C@@]5(C)CC[C@H](O)[C@@](C)(CO)[C@@H]5CC[C@]43C)[C@@H]2C1	10.9	13.2	12.7	7.8	14.3	14.3
CC1(C)CC[C@]2(C(=O)OCc3ccccc3[N+](=O)[O-])CC[C@]3(C)C(=CC[C@@H]4[C@@]5(C)CC[C@H](O)[C@@](C)(CO)[C@@H]5CC[C@]43C)[C@@H]2C1	10.3	10.9	10.2	8.8	12.9	12.8
CC1(C)CC[C@]2(C(=O)OCc3ccccc3)CC[C@]3(C)C(=CC[C@@H]4[C@@]5(C)CC[C@H](O)[C@@](C)(CO)[C@@H]5CC[C@]43C)[C@@H]2C1	7.8	7	7.9	7.6	9.7	9.5
C#CCNC(=O)[C@]12CCC(C)(C)C[C@H]1C1=CC[C@@H]3[C@@]4(C)CC[C@H](O)[C@@](C)(CO)[C@@H]4CC[C@@]3(C)[C@]1(C)CC2	21.6	16.8	17	22.1	14.8	17.3
C#CCOC(=O)[C@]12CCC(C)(C)C[C@H]1C1=CC[C@@H]3[C@@]4(C)CC[C@H](O)[C@@](C)(CO)[C@@H]4CC[C@@]3(C)[C@]1(C)CC2	12.4	15.9	15.4	13.2	17	17.7
CC1(C)CC[C@]2(C(=O)OCc3cccc(Cl)c3)CC[C@]3(C)C(=CC[C@@H]4[C@@]5(C)CC[C@H](O)[C@@](C)(CO)[C@@H]5CC[C@]43C)[C@@H]2C1	11.7	13	13	11.9	13.8	14.8
CC1(C)CC[C@]2(C(=O)NCc3ccccc3)CC[C@]3(C)C(=CC[C@@H]4[C@@]5(C)CC[C@H](O)[C@@](C)(CO)[C@@H]5CC[C@]43C)[C@@H]2C1	13.7	15.7	14.6	13.5	11.4	15.1
CC1(C)CC[C@]2(C(=O)OCc3cccc([N+](=O)[O-])c3)CC[C@]3(C)C(=CC[C@@H]4[C@@]5(C)CC[C@H](O)[C@@](C)(CO)[C@@H]5CC[C@]43C)[C@@H]2C1	8.1	8.1	8.3	6.6	11.9	12
CC1(C)CC[C@]2(C(=O)OCc3ccc(Br)cc3)CC[C@]3(C)C(=CC[C@@H]4[C@@]5(C)CC[C@H](O)[C@@](C)(CO)[C@@H]5CC[C@]43C)[C@@H]2C1	11.6	13.5	13.5	8.6	13.2	13.7
Cc1cccc(COC(=O)[C@]23CCC(C)(C)C[C@H]2C2=CC[C@@H]4[C@@]5(C)CC[C@H](O)[C@@](C)(CO)[C@@H]5CC[C@@]4(C)[C@]2(C)CC3)c1	10.9	13.5	13.5	9.7	13.7	14.4
CC1(C)CC[C@]2(C(=O)OCc3c(F)c(F)c(F)c(F)c3F)CC[C@]3(C)C(=CC[C@@H]4[C@@]5(C)CC[C@H](O)[C@@](C)(CO)[C@@H]5CC[C@]43C)[C@@H]2C1	12.9	14.8	16.5	14.1	13.1	16.1
COc1cc(COC(=O)[C@]23CCC(C)(C)C[C@H]2C2=CC[C@@H]4[C@@]5(C)CC[C@H](O)[C@@](C)(CO)[C@@H]5CC[C@@]4(C)[C@]2(C)CC3)cc(OC)c1	12.7	14	13.4	12.8	13.5	14
CC1(C)CC[C@]2(C(=O)OCCCN3C(=O)c4ccccc4C3=O)CC[C@]3(C)C(=CC[C@@H]4[C@@]5(C)CC[C@H](O)[C@@](C)(CO)[C@@H]5CC[C@]43C)[C@@H]2C1	8.7	11.4	9	10.3	12.1	13.4
CC1(C)CC[C@]2(C(=O)OCc3ccccc3F)CC[C@]3(C)C(=CC[C@@H]4[C@@]5(C)CC[C@H](O)[C@@](C)(CO)[C@@H]5CC[C@]43C)[C@@H]2C1	10	13.2	12.5	11.2	13.4	13.2
CC1(C)CC[C@]2(C(=O)OCCC3OCCCO3)CC[C@]3(C)C(=CC[C@@H]4[C@@]5(C)CC[C@H](O)[C@@](C)(CO)[C@@H]5CC[C@]43C)[C@@H]2C1	11.1	13.1	12.7	13.1	15	13.4
CC1(C)CC[C@]2(C(=O)OCc3cccc(Br)c3)CC[C@]3(C)C(=CC[C@@H]4[C@@]5(C)CC[C@H](O)[C@@](C)(CO)[C@@H]5CC[C@]43C)[C@@H]2C1	13.8	14.2	14.2	13.7	14.6	15.3
CC1(C)CC[C@]2(C(=O)OCc3c(Cl)cccc3Cl)CC[C@]3(C)C(=CC[C@@H]4[C@@]5(C)CC[C@H](O)[C@@](C)(CO)[C@@H]5CC[C@]43C)[C@@H]2C1	9.2	12.9	12.7	9.4	14.4	13.3
CC1(C)CC[C@]2(C(=O)OCc3ccc(F)cc3F)CC[C@]3(C)C(=CC[C@@H]4[C@@]5(C)CC[C@H](O)[C@@](C)(CO)[C@@H]5CC[C@]43C)[C@@H]2C1	9.5	11.4	11.5	8	12.9	13
Cc1ccccc1COC(=O)[C@]12CCC(C)(C)C[C@H]1C1=CC[C@@H]3[C@@]4(C)CC[C@H](O)[C@@](C)(CO)[C@@H]4CC[C@@]3(C)[C@]1(C)CC2	9	12.6	11.3	8.4	12.9	13.2
CC1(C)CC[C@]2(C(=O)NCCN3CCCCC3)CC[C@]3(C)C(=CC[C@@H]4[C@@]5(C)CC[C@H](O)[C@@](C)(CO)[C@@H]5CC[C@]43C)[C@@H]2C1	3.7	2.7	6.5	3.6	1.8	1.3
CC1(C)CC[C@]2(C(=O)OCc3ccc(Cl)cc3)CC[C@]3(C)C(=CC[C@@H]4[C@@]5(C)CC[C@H](O)[C@@](C)(CO)[C@@H]5CC[C@]43C)[C@@H]2C1	11.4	9.8	12.7	8.1	13	13.5
